Calls of active or inactive are those of the source. The rule behind the calls is not given here.
System: Erythrocyte
Assay: (§1) Antioxidant activity assessed as inhibition of AAPH-induced hemolysis in rat RBC after 3 hrs
Format: functional, cell-based
Conditions: not given
Summary of the method: (§2)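 Rat blood drawn from abdominal aorta; RBC separated by centrifugation (2500 rpm, 10 min), washed three times with five volumes PBS pH 7.4. 2 mL RBC suspension mixed with 2 mL PBS containing varying glycoside amounts, then 1 mL of 400 mM AAPH in PBS; shaken at 37 °C for 3 h. Diluted with 8 mL PBS, centrifuged, supernatant A540 read; % inhibition versus control.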

| Structure (SMILES) | Activity |
| --- | --- |
| C=C(C)C(=O)CC/C(C)=C/CO[C@@H]1O[C@H](CO)[C@@H](OC(=O)/C=C/c2ccc(O)cc2)[C@H](O[C@@H]2O[C@@H](C)[C@H](O)[C@@H](O)[C@H]2O)[C@H]1O | inactive |
| CC(C)=CCC/C(C)=C/CO[C@@H]1O[C@H](CO)[C@@H](OC(=O)/C=C/c2ccc(O)cc2)[C@H](O[C@@H]2O[C@@H](C)[C@H](O)[C@@H](O)[C@H]2O)[C@H]1O | inactive |
| CC(C)=CCC/C(C)=C/CO[C@@H]1O[C@H](COC(=O)/C=C/c2ccc(O)cc2)[C@@H](O)[C@H](O[C@@H]2O[C@@H](C)[C@H](O)[C@@H](O)[C@H]2O)[C@H]1O | inactive |

System: not listed separately
Assay: as §1
Format: functional, cell-based
Conditions: erythrocyte
Summary of the method: as §2

| Structure (SMILES) | IC50 [µM] |
| --- | --- |
| C[C@@H]1O[C@@H](O[C@@H]2[C@@H](O)[C@@H](O)[C@H](O[C@@H]3[C@@H](O)[C@H](OCCc4ccc(O)cc4)O[C@H](CO)[C@H]3O)O[C@H]2C)[C@H](O)[C@H](O)[C@H]1O [LIGUROBUSTOSIDE M] | 134 |
| C[C@@H]1O[C@@H](O[C@@H]2[C@@H](O)[C@H](OCCc3ccc(O)c(O)c3)O[C@H](CO)[C@H]2OC(=O)/C=C/c2ccc(O)c(O)c2)[C@H](O)[C@H](O)[C@H]1O [ACETOSIDE] | 28 |
| C[C@@H]1O[C@@H](O[C@@H]2[C@@H](O)[C@@H](O)[C@H](O[C@@H]3[C@@H](O)[C@H](OCCc4ccc(O)cc4)O[C@H](CO)[C@H]3OC(=O)/C=C/c3ccc(O)cc3)O[C@H]2C)[C@H](O)[C@H](O)[C@H]1O [LIGUPURPUROSIDE B] | 80.4 |
| C[C@@H]1O[C@@H](O[C@@H]2[C@@H](O)[C@H](OCCc3ccc(O)cc3)O[C@H](COC(=O)/C=C/c3ccc(O)cc3)[C@H]2O)[C@H](O)[C@H](O)[C@H]1O [OSMANTHUSIDE B6] | 91.7 |
| C[C@@H]1O[C@@H](O[C@@H]2[C@@H](O)[C@@H](O)[C@H](O[C@@H]3[C@@H](O)[C@H](OCCc4ccc(O)cc4)O[C@H](CO)[C@H]3OC(=O)/C=C/c3ccc(O)c(O)c3)O[C@H]2C)[C@H](O)[C@H](O)[C@H]1O [LIGUROBUSTOSIDE N] | 21.8 |
| C/C(=C\CO[C@@H]1O[C@H](CO)[C@@H](OC(=O)/C=C/c2ccc(O)cc2)[C@H](O[C@@H]2O[C@@H](C)[C@H](O)[C@@H](O)[C@H]2O)[C@H]1O)C/C=C\C(C)(C)O [LIGUROBUSTOSIDE I] | 340 |
| Cc1c(C)c2c(c(C)c1O)CCC(C)(C(=O)O)O2 (centres undefined) [TROLOX] | 101 |
| C[C@@H]1O[C@@H](O[C@@H]2[C@@H](O)[C@H](OCCc3ccc(O)cc3)O[C@H](CO)[C@H]2OC(=O)/C=C/c2ccc(O)cc2)[C@H](O)[C@H](O)[C@H]1O [OSMANTHUSIDE B] | 160 |
| C[C@@H]1O[C@@H](O[C@H]2[C@H](Oc3cc(O)c4c(=O)cc(-c5ccc(O)cc5)oc4c3)O[C@H](CO)[C@@H](O)[C@@H]2O)[C@H](O)[C@H](O)[C@H]1O [RHOIFOLIN] | 95.9 |
| O=c1cc(-c2ccc(O)cc2)oc2cc(O[C@@H]3O[C@H](CO)[C@@H](O)[C@H](O)[C@H]3O)cc(O)c12 [APIGETRIN] | 88.4 |
| C[C@@H]1O[C@@H](O[C@@H]2[C@@H](O)[C@@H](O)[C@H](O[C@@H]3[C@@H](O)[C@H](OCCc4ccc(O)c(O)c4)O[C@H](CO)[C@H]3OC(=O)/C=C/c3ccc(O)c(O)c3)O[C@H]2C)[C@H](O)[C@H](O)[C@H]1O [LIGUPURPUROSIDE A] | 26.3 |

Source: ChEMBL document CHEMBL1146538, “Antioxidative glycosides from the leaves of Ligustrum robustum” (J Nat Prod, 2003)
